According to publication PMC12166256 (Clinical Pharmacology and Therapeutics, 2025):

Assay: MAD study: safety and tolerability
Type: in vivo, human
How it was run: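 Healthy males aged 18–55 with BMI 18–30 kg/m² were followed through dosing and a 6–8-day follow-up. Checks: physical examination, clinical laboratory tests, vital signs and 12-lead ECG, with adverse events coded in MedDRA. Events of special interest: ALT ≥2×ULN, QTcF ≥500 ms, Grade ≥2 photosensitivity, symptomatic overdose. Treatment-emergent events were summarised descriptively by organ class, preferred term and dose level for all exposed participants.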

SMILES: CN1C(=O)c2cccc(OC(F)F)c2[C@H]2C[C@@H]1c1nc3ccc(-c4cnc(C5(N)CCC5)nc4)cc3n12 [Balinatunfib]
- Alanine aminotransferase increased TEAE, events (MAD 200 mg BID, N = 8): 0
- Alanine aminotransferase increased TEAE, participants (MAD 200 mg BID, N = 8): 0 n (%)
- Any event TEAE, events (MAD 200 mg BID, N = 8): 7
- Any event TEAE, participants (MAD 200 mg BID, N = 8): 4 (50.0) n (%)
- Constipation TEAE, events (MAD 200 mg BID, N = 8): 0
- Constipation TEAE, participants (MAD 200 mg BID, N = 8): 0 n (%)
- Diarrhea TEAE, events (MAD 200 mg BID, N = 8): 1
- Diarrhea TEAE, participants (MAD 200 mg BID, N = 8): 1 (12.5) n (%)
- Dry skin TEAE, events (MAD 200 mg BID, N = 8): 2
- Dry skin TEAE, participants (MAD 200 mg BID, N = 8): 2 (25.0) n (%)
- Dysgeusia TEAE, events (MAD 200 mg BID, N = 8): 1
- Dysgeusia TEAE, participants (MAD 200 mg BID, N = 8): 1 (12.5) n (%)
- Gastrointestinal disorders TEAE, events (MAD 200 mg BID, N = 8): 1
- Gastrointestinal disorders TEAE, participants (MAD 200 mg BID, N = 8): 1 (12.5) n (%)
- General disorders and administration site conditions TEAE, events (MAD 200 mg BID, N = 8): 1
- General disorders and administration site conditions TEAE, participants (MAD 200 mg BID, N = 8): 1 (12.5) n (%)
- Headache TEAE, events (MAD 200 mg BID, N = 8): 0
- Headache TEAE, participants (MAD 200 mg BID, N = 8): 0 n (%)
- Injury, poisoning, and procedural complications TEAE, events (MAD 200 mg BID, N = 8): 0
- Injury, poisoning, and procedural complications TEAE, participants (MAD 200 mg BID, N = 8): 0 n (%)
- Investigations TEAE, events (MAD 200 mg BID, N = 8): 0
- Investigations TEAE, participants (MAD 200 mg BID, N = 8): 0 n (%)
- Medical device site reaction TEAE, events (MAD 200 mg BID, N = 8): 1
- Medical device site reaction TEAE, participants (MAD 200 mg BID, N = 8): 1 (12.5) n (%)
- Musculoskeletal and connective tissue disorders TEAE, events (MAD 200 mg BID, N = 8): 0
- Musculoskeletal and connective tissue disorders TEAE, participants (MAD 200 mg BID, N = 8): 0 n (%)
- Nasal dryness TEAE, events (MAD 200 mg BID, N = 8): 2
- Nasal dryness TEAE, participants (MAD 200 mg BID, N = 8): 2 (25.0) n (%)
- Neck pain TEAE, events (MAD 200 mg BID, N = 8): 0
- Neck pain TEAE, participants (MAD 200 mg BID, N = 8): 0 n (%)
- Nervous system disorders TEAE, events (MAD 200 mg BID, N = 8): 1
- Nervous system disorders TEAE, participants (MAD 200 mg BID, N = 8): 1 (12.5) n (%)
- Oropharyngeal pain TEAE, events (MAD 200 mg BID, N = 8): 0
- Oropharyngeal pain TEAE, participants (MAD 200 mg BID, N = 8): 0 n (%)
- Reproductive system and breast disorders TEAE, events (MAD 200 mg BID, N = 8): 0
- Reproductive system and breast disorders TEAE, participants (MAD 200 mg BID, N = 8): 0 n (%)
- Respiratory, thoracic, and mediastinal disorders TEAE, events (MAD 200 mg BID, N = 8): 2
- Respiratory, thoracic, and mediastinal disorders TEAE, participants (MAD 200 mg BID, N = 8): 2 (25.0) n (%)
- Skin and subcutaneous tissue disorders TEAE, events (MAD 200 mg BID, N = 8): 2
- Skin and subcutaneous tissue disorders TEAE, participants (MAD 200 mg BID, N = 8): 2 (25.0) n (%)
- Sneezing TEAE, events (MAD 200 mg BID, N = 8): 0
- Sneezing TEAE, participants (MAD 200 mg BID, N = 8): 0 n (%)
- Testicular mass TEAE, events (MAD 200 mg BID, N = 8): 0
- Testicular mass TEAE, participants (MAD 200 mg BID, N = 8): 0 n (%)
- Wound TEAE, events (MAD 200 mg BID, N = 8): 0
- Wound TEAE, participants (MAD 200 mg BID, N = 8): 0 n (%)
- PCSA QTcF increase from baseline ]30-60] msec, participants n/N1 (MAD 300 mg BID): four
- ALT in the participant with ALT > 3 ULN (MAD 300 mg BID, Day 18, 4 days after the last dose): 181 IU/L
- Abdominal pain TEAE, events (MAD 300 mg BID, N = 8): 1
- Abdominal pain TEAE, participants (MAD 300 mg BID, N = 8): 1 (12.5) n (%)
- Alanine aminotransferase increased TEAE, events (MAD 300 mg BID, N = 8): 1
- Alanine aminotransferase increased TEAE, participants (MAD 300 mg BID, N = 8): 1 (12.5) n (%)
- Any event TEAE, events (MAD 300 mg BID, N = 8): 3
- Any event TEAE, participants (MAD 300 mg BID, N = 8): 2 (25.0) n (%)
- Constipation TEAE, events (MAD 300 mg BID, N = 8): 1
- Constipation TEAE, participants (MAD 300 mg BID, N = 8): 1 (12.5) n (%)
- Diarrhea TEAE, events (MAD 300 mg BID, N = 8): 0
- Diarrhea TEAE, participants (MAD 300 mg BID, N = 8): 0 n (%)
- Dry skin TEAE, events (MAD 300 mg BID, N = 8): 0
- Dry skin TEAE, participants (MAD 300 mg BID, N = 8): 0 n (%)
- Dysgeusia TEAE, events (MAD 300 mg BID, N = 8): 0
- Dysgeusia TEAE, participants (MAD 300 mg BID, N = 8): 0 n (%)
- Gastrointestinal disorders TEAE, events (MAD 300 mg BID, N = 8): 2
- Gastrointestinal disorders TEAE, participants (MAD 300 mg BID, N = 8): 1 (12.5) n (%)
- General disorders and administration site conditions TEAE, events (MAD 300 mg BID, N = 8): 0
- General disorders and administration site conditions TEAE, participants (MAD 300 mg BID, N = 8): 0 n (%)
- Headache TEAE, events (MAD 300 mg BID, N = 8): 0
- Headache TEAE, participants (MAD 300 mg BID, N = 8): 0 n (%)
- Injury, poisoning, and procedural complications TEAE, events (MAD 300 mg BID, N = 8): 0
- Injury, poisoning, and procedural complications TEAE, participants (MAD 300 mg BID, N = 8): 0 n (%)
- Investigations TEAE, events (MAD 300 mg BID, N = 8): 1
- Investigations TEAE, participants (MAD 300 mg BID, N = 8): 1 (12.5) n (%)
- Medical device site reaction TEAE, events (MAD 300 mg BID, N = 8): 0
- Medical device site reaction TEAE, participants (MAD 300 mg BID, N = 8): 0 n (%)
- Musculoskeletal and connective tissue disorders TEAE, events (MAD 300 mg BID, N = 8): 0
- Musculoskeletal and connective tissue disorders TEAE, participants (MAD 300 mg BID, N = 8): 0 n (%)
- Nasal dryness TEAE, events (MAD 300 mg BID, N = 8): 0
- Nasal dryness TEAE, participants (MAD 300 mg BID, N = 8): 0 n (%)
- Neck pain TEAE, events (MAD 300 mg BID, N = 8): 0
- Neck pain TEAE, participants (MAD 300 mg BID, N = 8): 0 n (%)
- Nervous system disorders TEAE, events (MAD 300 mg BID, N = 8): 0
- Nervous system disorders TEAE, participants (MAD 300 mg BID, N = 8): 0 n (%)
- Oropharyngeal pain TEAE, events (MAD 300 mg BID, N = 8): 0
- Oropharyngeal pain TEAE, participants (MAD 300 mg BID, N = 8): 0 n (%)
- Reproductive system and breast disorders TEAE, events (MAD 300 mg BID, N = 8): 0
- Reproductive system and breast disorders TEAE, participants (MAD 300 mg BID, N = 8): 0 n (%)
- Respiratory, thoracic, and mediastinal disorders TEAE, events (MAD 300 mg BID, N = 8): 0
- Respiratory, thoracic, and mediastinal disorders TEAE, participants (MAD 300 mg BID, N = 8): 0 n (%)
- Skin and subcutaneous tissue disorders TEAE, events (MAD 300 mg BID, N = 8): 0
- Skin and subcutaneous tissue disorders TEAE, participants (MAD 300 mg BID, N = 8): 0 n (%)
- Sneezing TEAE, events (MAD 300 mg BID, N = 8): 0
- Sneezing TEAE, participants (MAD 300 mg BID, N = 8): 0 n (%)
- Testicular mass TEAE, events (MAD 300 mg BID, N = 8): 0
- Testicular mass TEAE, participants (MAD 300 mg BID, N = 8): 0 n (%)
- Wound TEAE, events (MAD 300 mg BID, N = 8): 0
- Wound TEAE, participants (MAD 300 mg BID, N = 8): 0 n (%)
- participants with AESIs (ALT increase) (MAD, all balinatunfib groups): four
- participants with at least one TEAE (MAD, all balinatunfib groups (12/32)): 37.5%
- tolerability (all repeated oral doses (100–600 mg total daily dose, 14 days)): well tolerated
